Activity calls are given as the source filed them. The rule behind the calls is not given here. A value given as a limit tells only on which side of the number the result lay.

One test deals with HeLa. Put plainly: Cytotoxicity against human HeLa cells after 48 hrs by SRB assay. The format is functional, cell-based. In general terms: The SRB assay estimates cell density from bound dye.
A further test has as its system MCF7. Put plainly: Cytotoxicity against human MCF7 cells after 48 hrs by SRB assay. The format is functional, cell-based. The note with it: MCF7, 48 h.
Test [1] is described as follows: Cytotoxicity against human Hep cells after 48 hrs by SRB assay. The format is functional, cell-based.
Test [2] in a line: Cytotoxicity against human IMR32 cells after 48 hrs by SRB assay. The format is functional, cell-based. The settings on record: IMR-32, 48 h.
The nature of test [3]: Cytotoxicity against human PC3 cells after 48 hrs by SRB assay. Format: functional, cell-based. The note with it: PC-3, 48 h.
In test [4] the test system is PC-3. In words: Induction of apoptotic morphological changes in human PC3 cells assessed as cell surface smoothening at cytotoxic IC50 level incubated for 12 hrs by scanning electron microscopy. Format: functional, cell-based. In a few lines: (§1)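 PC-3 cells incubated with test compound at its IC₅₀ for 12 h, with 2 µM camptothecin as positive control and untreated cells as control; cell surface morphology examined by scanning electron microscopy.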

For test [5], the system named is PC-3. Put plainly: Induction of apoptotic morphological changes in human PC3 cells assessed as cell size condensation at cytotoxic IC50 level incubated for 12 hrs by scanning electron microscopy. Format: functional, cell-based. In a few lines:
as §1

In test [6] the test system is PC-3. Put plainly: Induction of apoptotic morphological changes in human PC3 cells assessed as spherical cell shape changes at cytotoxic IC50 level incubated for 12 hrs by DAPI staining based confocal laser microscopy. Format: functional. Summed up: (§2)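 PC-3 cells (1 × 10⁶) in 1 ml medium in 24-well plates grown to confluence 24 h at 37 °C, 5% CO₂, then exposed to test compound at its IC₅₀ for 12 h; camptothecin 2 µM as positive control. Medium replaced with serum-free medium, cells stained with DAPI (10 mM) 1 h at 37 °C and imaged by laser scanning confocal fluorescence microscopy against untreated control.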

The test system of test [7] is PC-3. Put plainly: Induction of apoptotic morphological changes in human PC3 cells assessed as plasma membrane blebbing at cytotoxic IC50 level incubated for 12 hrs by scanning electron microscopy. The format is functional, cell-based. Summed up: as §1
Test [8] relates to PC-3. In words: Induction of intracellular ROS generation in human PC3 cells incubated for 12 hrs by DCFH-DA dye based spectrofluorimetry. Format: functional, cell-based. Summed up: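 PC-3 cells plated at 1 × 10⁶ cells/dish in 24-well plates, adhered 6 h, then grown with or without test compound at 5, 10 and 15 µM for 12 h; DCFH-DA added 30 min before end. Trypsinized plus floating cells collected, 1 × 10⁶ cells pelleted, resuspended in ice-cold PBS (1.0 ml) and intracellular peroxides measured by spectrofluorimetry.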

Test [9] has as its system PC-3. Put plainly: Reduction in mitochondrial membrane potential in human PC3 cells incubated for 12 hrs by rhodamine-123 dye based spectrofluorimetry. Format: functional, cell-based. In a few lines: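 PC-3 cells (1 × 10⁶) in 24-well plates incubated with or without test compound at 1, 5 and 10 µM for 12 h at 37 °C, 5% CO₂, washed with PBS, then loaded with rhodamine-123 1 h in serum-free medium. Fluorescence read in a plate reader at excitation 480 nm / emission 530 nm; shown with SD.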

Test [10] relates to PC-3. Put plainly: Induction of apoptotic morphological changes in human PC3 cells assessed as plasma membrane blebbing at cytotoxic IC50 level incubated for 12 hrs by DAPI staining based confocal laser microscopy. Format: functional, cell-based. In a few lines: as §2
Test [11] concerns PC-3. In words: Induction of apoptotic morphological changes in human PC3 cells assessed as increase in apoptotic bodies at cytotoxic IC50 level incubated for 12 hrs by DAPI staining based confocal laser microscopy. The format is functional, cell-based. In a few lines: as §2
Test [12] relates to PC-3. In words: Induction of apoptosis in human PC3 cells at 2 uM incubated for 12 hrs by DAPI staining based confocal laser microscopy. The format is functional, cell-based. In a few lines: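 PC-3 human prostate cancer cells (1 × 10⁶ in 1 ml medium) grown to confluence for 24 h at 37 °C, 5% CO₂, then exposed 12 h. Medium replaced with serum-free medium and cells stained with DAPI for 1 h at 37 °C. Nuclear and cell morphology imaged by laser scanning confocal fluorescence microscopy against untreated control cells.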

For `O=C(c1cccnc1)c1cc(F)ccc1O`, the half-inhibitory concentration (IC50) turned out to be 27 µM with HeLa; 27.8 µM in the test on MCF7; 12 µM in test [1]; 6.21 µM in [2]; 11.8 µM in test [3].

On to `CO[C@@]12[C@H](COC(N)=O)C3=C(C(=O)C(C)=C(N)C3=O)N1C[C@@H]1N[C@@H]12` [MITOMYCIN], for which, in test [3], the half-inhibitory concentration (IC50) is 1.5 µM.

As to `Cc1ccc(O)c(C(=O)c2cccnc2)c1`, the result in the test with PC-3 [4], with PC-3 [5], in the test with PC-3 [6], in the test with PC-3 [7], with PC-3 [10] and in the test with PC-3 [11] was Active. For the same compound, the concentration for half-maximal inhibition (IC50) in the test on HeLa was determined as 26 µM; in the test on MCF7, 8.04 µM; in test [1] it was 11 µM; in test [2], 5.54 µM; in test [3] it was 10 µM. Moreover, the Activity result in the test with PC-3 [8] and in the test on PC-3 [9] was “Dose-dependent effect” in each case.

As to `O=c1[nH]cc(F)c(=O)[nH]1` [FLUOROURACIL], the 50% inhibitory concentration (IC50) in [1] amounted to 0.5 µM; in test [2], 1.3 µM.

`O=C(c1cccnc1)c1ccc(Br)cc1O`: the half-maximal inhibitory concentration (IC50) is 37 µM with HeLa; over 100 µM with MCF7; 85 µM in [1]; 89 µM in test [2]; 88.6 µM in [3].

For the compound `O=C(c1cccnc1)c1cc(Cl)ccc1O`, the IC50 in the test on HeLa came out at 24 µM; in the test on MCF7, 29 µM; in test [1], 27 µM; in [2], 19.5 µM; in [3], 24.8 µM.

With `C=CCOc1ccc(C)cc1C(=O)c1cccnc1`, the IC50 with HeLa amounted to 94 µM; in the test on MCF7, 84 µM; in [1], 72 µM; in test [2], 87 µM; in test [3] it was 98 µM.

For `O=C(c1cccnc1)c1ccccc1O`, the IC50 stood at 33 µM with HeLa; 24.6 µM in the test with MCF7; 31 µM in test [1]; 33.7 µM in test [2]; 33.4 µM in test [3].

In the case of `O=C(c1cccnc1)c1cccc(Cl)c1O`, the half-maximal inhibitory concentration (IC50) was 21 µM with HeLa; 26.7 µM with MCF7; 28 µM in test [1]; 26 µM in test [2]; 31.5 µM in test [3].

In the case of `C=CCOc1ccc(Cl)cc1C(=O)c1cccnc1`, the IC50 in the test with HeLa is 75 µM; in the test with MCF7 it was 54 µM; in [1] it was over 100 µM; in [2], 91 µM; in [3] it was over 100 µM.

With `O=C(c1cccnc1)c1cc(Br)ccc1O`, the IC50 came out at 29 µM in the test on HeLa; 53.5 µM in the test on MCF7; 29 µM in test [1]; 23.4 µM in [2]; 60.2 µM in [3].

`CC(=O)O[C@H]1C(=O)[C@@]2(C)[C@H]([C@H](OC(=O)c3ccccc3)[C@]3(O)C[C@H](OC(=O)[C@H](O)[C@@H](NC(=O)c4ccccc4)c4ccccc4)C(C)=C1C3(C)C)[C@]1(OC(C)=O)CO[C@@H]1C[C@@H]2O` [PACLITAXEL] yielded a concentration for half-maximal inhibition (IC50) in the test on MCF7 of 0.2 µM.

On to `C=CCOc1ccc(Br)cc1C(=O)c1cccnc1`, for which the IC50 in the test on HeLa was 96 µM; in the test with MCF7, 92 µM; in [1], 78 µM; in test [2] it was 88 µM; in [3], 59 µM.

`C=CCOc1ccccc1C(=O)c1cccnc1`: the half-maximal inhibitory concentration (IC50) was over 100 µM with HeLa; over 100 µM in the test on MCF7; over 100 µM in test [1]; 44 µM in test [2]; 55 µM in test [3].

For the compound `C=CCOc1c(Cl)cc(Cl)cc1C(=O)c1cccnc1`, the concentration for half-maximal inhibition (IC50) in the test on HeLa was 34 µM; in the test with MCF7, 85 µM; in test [1], over 100 µM; in test [2], 52 µM; in test [3], 96 µM.

Turning to `CC[C@@]1(O)C(=O)OCc2c1cc1n(c2=O)Cc2cc3ccccc3nc2-1`, the result in the test on PC-3 [12] was Active.

As for `C=CCOc1cc(Br)ccc1C(=O)c1cccnc1`, the IC50 in the test with HeLa is over 100 µM; in the test on MCF7, over 100 µM; in test [1] it was over 100 µM; in test [2], 98 µM; in [3] it was over 100 µM.

In the case of `O=C(c1cccnc1)c1cc(Cl)cc(Cl)c1O`, the IC50 with HeLa was over 100 µM; with MCF7 it was 29.6 µM; in test [1], 27 µM; in test [2], 28.8 µM; in [3], 28.7 µM.

With `C=CCOc1ccc(F)cc1C(=O)c1cccnc1`, the IC50 is 93 µM in the test on HeLa; over 100 µM in the test with MCF7; over 100 µM in test [1]; 91 µM in [2]; over 100 µM in test [3].

As to `C=CCOc1c(Cl)cccc1C(=O)c1cccnc1`, the 50% inhibitory concentration (IC50) was 100 µM with HeLa; over 100 µM in the test on MCF7; 92 µM in test [1]; 94 µM in test [2]; over 100 µM in test [3].

The IC50 is the concentration that gives 50% inhibition. Low readings indicate higher potency, high ones lower potency.

Values taken from ChEMBL document CHEMBL3352304, “Synthesis and evaluation of 3-salicyloylpyridine derivatives as cytotoxic mitochondrial apoptosis inducers” (Bioorg Med Chem Lett, 2014).
